Results published in ChEMBL document CHEMBL4706580, “4-Amino-1,2,4-triazole-3-thione-derived Schiff bases as metallo-β-lactamase inhibitors” (Eur J Med Chem, 2020).
Calls of active or inactive are those of the source. The calls are words filed in the database; no cut-off is given here.

Key:
[1] = Inhibition of beta-lactamase IMP-1 (unknown origin) expressed in Escherichia coli BL21(DE3) using imipenem as substrate by measuring substrate hydrolysis at 100 uM by spectrophotometric analysis
Method in brief: (§1)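 Purified enzyme (overproduced in E. coli BL21(DE3), pET-9a; ion-exchange and gel filtration), 1-70 nM final. Reporter substrate 150 μM imipenem, read at 300 nm, 30 °C, 50 mM HEPES pH 7.5. Single-point screen at 100 or 200 μM; Ki from v0/vi vs [I] (0.5–1,000 μM final) assuming competitive inhibition, or Dixon plot. Triplicate.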

[2] = Inhibition of beta-lactamase VIM-2 (unknown origin) expressed in Escherichia coli LZ2310 assessed as potentiation of cefoxitin antibacterial activity by measuring cefoxitin induced diameter of inhibition zone at 40 uM incubated for 18 hrs by disk diffusion method (reference value: 14 mm)
Method in brief: (§2)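 Efflux-deficient E. coli LZ2310 (NorE, MdfA, AcrA knocked out) carrying pLB-II with the cloned MBL gene. Mueller-Hinton, CLSI disk diffusion; antibiotic disks (30 µg cefoxitin for VIM-2, 10 µg ampicillin for VIM-4, 30 µg ceftazidime for NDM-1/IMP-1) loaded with inhibitor in DMSO (≤15 µL). Zone diameter after 18 h, 35 ± 1 °C; DMSO and 220 µg EDTA controls. Triplicate.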

[3] = Binding affinity to beta-lactamase VIM-2 expressed in Escherichia coli BL21(DE3) assessed as association constant at 25 degC by isothermal titration calorimetry
Method in brief: (§3)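 VIM-2 (19 μM) in 10 mM HEPES-NaOH, 0.15 M NaCl, 50 μM ZnSO4, pH 7.5, DMSO matched to ligand (1-2% final). One 0.5 μl then 19 × 2 μl injections of compound (200-400 μM), 150 s apart, 25 °C. Buffer dilution heats subtracted; nonlinear least-squares fit for n, Ka, ΔH; compound concentration adjusted in fitting so n ≈ 1.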

[4] = Inhibition of beta-lactamase NDM1 (unknown origin) expressed in Escherichia coli BL21(DE3) using cefotaxime/nitrocefin as substrate by measuring substrate hydrolysis by spectrophotometric analysis
Method in brief: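 His-tagged enzyme from E. coli BL21(DE3) pET-15b, affinity-purified, 1-70 nM final. Reporter substrate 120 μM cefotaxime (260 nm) or 100 μM nitrocefin (482 nm), 30 °C, 50 mM HEPES pH 7.5. Inhibitor 0.5–1,000 μM final; competitive Ki from v0/vi vs [I] slope or Dixon plot. Triplicate.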

[5] = Inhibition of beta-lactamase CphA (unknown origin) expressed in Escherichia coli BL21(DE3) using imipenem as substrate by measuring substrate hydrolysis by spectrophotometric analysis
Method in brief: (§4)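 Enzyme 0.2–0.8 nM in 15 mM cacodylate pH 6.5, no added zinc, pre-incubated 30 min at 21 °C with inhibitor (100 μM screen). Imipenem substrate added from 10 mM stock; hydrolysis at 300 nm, 30 °C. Residual activity vs three uninhibited samples; Ki (1–100 μM inhibitor) by Hanes linearization, competitive model. Triplicate.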

[6] = Inhibition of beta-lactamase IMP-1 (unknown origin) expressed in Escherichia coli BL21(DE3) using imipenem as substrate by measuring substrate hydrolysis at 200 uM by spectrophotometric analysis; method in brief: as §1
[7] = Inhibition of beta-lactamase VIM4 (unknown origin) expressed in Escherichia coli BL21(DE3) using imipenem as substrate by measuring substrate hydrolysis by spectrophotometric analysis; method in brief: as §1
[8] = Binding affinity to beta-lactamase VIM-2 expressed in Escherichia coli BL21(DE3) assessed as change in entropy at 25 degC by isothermal titration calorimetry; method in brief: as §3
[9] = Binding affinity to beta-lactamase VIM-2 expressed in Escherichia coli BL21(DE3) assessed as change in enthalpy at 25 degC by isothermal titration calorimetry; method in brief: as §3
[10] = Binding affinity to beta-lactamase VIM-2 expressed in Escherichia coli BL21(DE3) assessed as Gibbs free energy at 25 degC by isothermal titration calorimetry; method in brief: as §3
[11] = Binding affinity to beta-lactamase VIM-2 expressed in Escherichia coli BL21(DE3) assessed as dissociation constant at 25 degC by isothermal titration calorimetry; method in brief: as §3
[12] = Inhibition of beta-lactamase VIM-4 (unknown origin) expressed in Escherichia coli LZ2310 assessed as potentiation of ampicillin antibacterial activity by measuring ampicillin induced diameter of inhibition zone at 40 uM incubated for 18 hrs by disk diffusion method (reference value: 6 mm); method in brief: as §2
[13] = Inhibition of beta-lactamase L1 (unknown origin) expressed in Escherichia coli BL21(DE3) using nitrocefin as substrate by measuring substrate hydrolysis preincubated for 30 mins by spectrophotometric analysis
Method in brief: (§5)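 Enzyme 0.2–0.8 nM in 25 mM HEPES pH 7.5 with 50 μM ZnCl2 final, pre-incubated 30 min at 21 °C with inhibitor (100 μM screen). Nitrocefin 100 μM final, read at 482 nm, 30 °C. Residual activity vs three uninhibited samples; Ki (1–100 μM inhibitor) from Hanes linearization, competitive model. Triplicate.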

[14] = Inhibition of beta-lactamase VIM2 (unknown origin) expressed in Escherichia coli BL21(DE3) using imipenem as substrate by measuring substrate hydrolysis by spectrophotometric analysis; method in brief: as §1
[15] = Inhibition of beta-lactamase L1 (unknown origin) expressed in Escherichia coli BL21(DE3) using nitrocefin as substrate by measuring substrate hydrolysis at 100 uM preincubated for 30 mins by spectrophotometric analysis; method in brief: as §5
[16] = Inhibition of beta-lactamase L1 (unknown origin) expressed in Escherichia coli BL21(DE3) using nitrocefin as substrate by measuring substrate hydrolysis at 200 uM preincubated for 30 mins by spectrophotometric analysis
[17] = Inhibition of beta-lactamase VIM-2 (unknown origin) expressed in Escherichia coli LZ2310 assessed as potentiation of cefoxitin antibacterial activity by measuring cefoxitin induced diameter of inhibition zone at 80 uM incubated for 18 hrs by disk diffusion method (reference value: 14 mm); method in brief: as §2
[18] = Inhibition of beta-lactamase IMP-1 (unknown origin) expressed in Escherichia coli BL21(DE3) using imipenem as substrate by measuring substrate hydrolysis by spectrophotometric analysis; method in brief: as §1
[19] = Inhibition of beta-lactamase NDM-1 (unknown origin) expressed in Escherichia coli LZ2310 assessed as potentiation of ceftazidime antibacterial activity by measuring ceftazidime induced diameter of inhibition zone at 80 uM incubated for 18 hrs by disk diffusion method (reference value: 15 mm); method in brief: as §2
[20] = target: Hydroxyacylglutathione hydrolase (Homo sapiens); assay: Inhibition of human Glyoxalase II expressed in Escherichia coli BL21 (DE3)
[21] = Inhibition of beta-lactamase NDM1 (unknown origin) expressed in Escherichia coli BL21(DE3) using cefotaxime/nitrocefin as substrate by measuring substrate hydrolysis at 100 uM by spectrophotometric analysis
[22] = Inhibition of beta-lactamase CphA (unknown origin) expressed in Escherichia coli BL21(DE3) using imipenem as substrate by measuring substrate hydrolysis at 100 uM by spectrophotometric analysis; method in brief: as §4
[23] = Inhibition of beta-lactamase VIM2 (unknown origin) expressed in Escherichia coli BL21(DE3) using imipenem as substrate by measuring substrate hydrolysis at 200 uM by spectrophotometric analysis; method in brief: as §1
[24] = Inhibition of beta-lactamase NDM1 (unknown origin) expressed in Escherichia coli BL21(DE3) using cefotaxime/nitrocefin as substrate by measuring substrate hydrolysis at 200 uM by spectrophotometric analysis
[25] = Inhibition of beta-lactamase VIM2 (unknown origin) expressed in Escherichia coli BL21(DE3) using imipenem as substrate by measuring substrate hydrolysis at 100 uM by spectrophotometric analysis; method in brief: as §1
[26] = Inhibition of beta-lactamase IMP-1 (unknown origin) expressed in Escherichia coli LZ2310 assessed as potentiation of ceftazidime antibacterial activity by measuring ceftazidime induced diameter of inhibition zone at 40 uM incubated for 18 hrs by disk diffusion method (reference value: 9 mm); method in brief: as §2
[27] = Inhibition of beta-lactamase NDM-1 (unknown origin) expressed in Escherichia coli LZ2310 assessed as potentiation of ceftazidime antibacterial activity by measuring ceftazidime induced diameter of inhibition zone at 40 uM incubated for 18 hrs by disk diffusion method (reference value: 15 mm); method in brief: as §2
[28] = Inhibition of beta-lactamase CphA (unknown origin) expressed in Escherichia coli BL21(DE3) using imipenem as substrate by measuring substrate hydrolysis at 200 uM by spectrophotometric analysis

Structure (SMILES) | inhibition [1] | inhibition zone (IZ) [2] | Ka [3] | inhibition [6] | -TdeltaS [8] | deltaH [9] | deltaG [10] | inhibition zone (IZ) [12] | inhibition [15] | IC50 [20] | inhibition [21] | Ki [4] | Ki [5] | Ki [7] | Kd [11] | Ki [13] | Ki [14] | further results
Oc1ccc(/C=N/n2c(-c3ccccc3-c3ccccc3)n[nH]c2=S)c(O)c1 | – | – | – | – | – | – | – | – | inactive | – | – | 6.4 µM | – | 9 µM | – | – | 4.5 µM | inhibition [16]: inactive; inhibition zone (IZ) [17]: 14 mm; Ki [18]: 12 µM; inhibition zone (IZ) [19]: 15 mm
Oc1ccc(/C=N/n2c(-c3cccc(Br)c3)n[nH]c2=S)c(O)c1 | inactive | – | 3.1 10^6/M | inactive | -1.6 kcal/mol | -10.4 kcal/mol | -8.8 kcal/mol | – | inactive | – | 45% | – | – | 13 µM | 0.323 µM | – | 0.62 µM | inhibition [16]: inactive
Cc1ccccc1-c1n[nH]c(=S)n1/N=C/c1ccc(OCc2ccccc2)cc1 | – | – | – | – | – | – | – | 6 mm | – | 5.9 µM | inactive | – | 22 µM | 2.1 µM | – | 12 µM | – | inhibition [23]: inactive; inhibition [24]: inactive; Ki [18]: 0.3 µM; inhibition [25]: inactive; inhibition zone (IZ) [26]: 9 mm
Oc1ccc(/C=N/n2c(-c3ccccc3O)n[nH]c2=S)c(O)c1 | inactive | 14 mm | 3.4 10^6/M | inactive | -2.1 kcal/mol | -9.6 kcal/mol | -7.5 kcal/mol | 6 mm | 31% | – | inactive | – | 6 µM | 0.5 µM | 2.98 µM | – | 2 µM | inhibition [24]: inactive
Cc1ccccc1-c1n[nH]c(=S)n1/N=C/c1ccc(O)cc1O | – | 14 mm | – | – | – | – | – | 6 mm | – | 19 µM | inactive | – | 62 µM | 0.4 µM | – | 31 µM | 7 µM | inhibition [24]: inactive

Continued, in another order:

inhibition [1] | inhibition zone (IZ) [2] | Ka [3] | inhibition [6] | -TdeltaS [8] | deltaH [9] | deltaG [10] | inhibition zone (IZ) [12] | inhibition [15] | IC50 [20] | inhibition [21] | Structure (SMILES) | Ki [4] | Ki [5] | Ki [7] | Kd [11] | Ki [13] | Ki [14] | further results
inactive | 14 mm | 2.6 10^6/M | inactive | 2.4 kcal/mol | -6.3 kcal/mol | -8.7 kcal/mol | 6 mm | – | – | – | COc1ccc(O)c(-c2n[nH]c(=S)n2/N=C/c2ccccc2C(=O)O)c1 | 27 µM | 13 µM | 0.5 µM | 0.389 µM | 9 µM | 0.7 µM | –
inactive | 20 mm | 1.9 10^6/M | inactive | 4.9 kcal/mol | -3.6 kcal/mol | -8.5 kcal/mol | – | – | 25.5 µM | – | O=C(O)c1ccccc1/C=N/n1c(-c2ccccc2)n[nH]c1=S | 38 µM | 58 µM | 1.4 µM | 0.519 µM | 5 µM | 2.7 µM | –
45% | 14 mm | 7.7 10^6/M | – | -1.1 kcal/mol | -9.1 kcal/mol | -8 kcal/mol | 6 mm | – | – | – | Cc1ccccc1-c1n[nH]c(=S)n1/N=C/c1ccc(O)c(C(=O)O)c1 | – | – | 1.4 µM | 1.3 µM | 13 µM | 2 µM | inhibition [22]: 39%
– | 15 mm | 1.4 10^6/M | – | 5.1 kcal/mol | -3.3 kcal/mol | -8.4 kcal/mol | – | – | 13.2 µM | – | O=C(O)c1ccccc1/C=N/n1c(-c2ccc3ccccc3c2)n[nH]c1=S | 2.3 µM | – | 0.4 µM | 0.713 µM | 4.62 µM | 0.7 µM | inhibition zone (IZ) [27]: 15 mm; inhibition [28]: inactive; inhibition [22]: inactive; Ki [18]: 10.6 µM; inhibition zone (IZ) [26]: 9 mm
inactive | – | – | inactive | – | – | – | – | 60% | – | – | O=C(O)c1ccccc1/C=N/n1c(-c2ccc(Cl)cc2)n[nH]c1=S | 7.6 µM | – | 7 µM | – | – | – | inhibition [23]: inactive; inhibition [25]: inactive; inhibition zone (IZ) [19]: 15 mm
53% | 14 mm | 1.2 10^6/M | – | 4.3 kcal/mol | -3.1 kcal/mol | -8.2 kcal/mol | 6 mm | – | – | – | O=C(O)c1ccccc1/C=N/n1c(-c2cc(Cl)cc(Cl)c2)n[nH]c1=S | 30 µM | 4 µM | 0.8 µM | 0.863 µM | 3 µM | 3 µM | –
